From article PMC10765384 (Bioorganic chemistry, 2023)

Experiments:
[1] = Cytotoxicity, CellTiter 96 assay in CEM cells; type: cell-based, human; conditions: human, T lymphoblast (CEM) cells
How it was run: (§1)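 Colorimetric non-radioactive cell proliferation read-out (CellTiter 96). CC50 is the test compound concentration that inhibited cell growth by 50%.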

[2] = system: HBV DNA replication in HepAD38 cells; test: Anti-HBV activity, 7-day assay in HepAD38 cells; type: cell-based, hepatitis B virus; conditions: for EC50 / EC90: Hepatitis B virus, HePAD38, 168 h; for EC50: read-out: Anti-HBV activity EC50; for EC90: read-out: Anti-HBV activity EC90; for fold increase of anti-HBV potency compared to GLP-26: HepAD38 EC50 relative to reference GLP-26
[3] = Cytotoxicity, CellTiter 96 assay in Vero cells; type: cell-based, African green monkey; conditions: African green monkey, kidney (Vero) cells
How it was run: as §1

[4] = Cytotoxicity, CellTiter 96 assay in PBM cells; type: cell-based, human; conditions: human, peripheral blood mononuclear (PBM) cells
How it was run: as §1

[5] = Cytotoxicity, CellTiter 96 assay in HepG2 cells; type: cell-based, human; conditions: human, hepatocellular carcinoma (HepG2) cells
How it was run: as §1

C#CCNC(=O)C(=O)c1c(C)c(C(=O)Nc2ccc(F)c(F)c2)n(CC)c1C [Compound 5a, N-(3,4-Difluorophenyl)-1-ethyl-3,5-dimethyl-4-(2-oxo-2-(prop-2-yn-1-ylamino)acetyl)-1H-pyrrole-2-carboxamide]
CC50 [1]: > 100 µM | EC50 [2]: 0.0071 ± 0.0062 µM | EC90 [2]: 0.0494 ± 0.0129 µM | CC50 [3]: > 100 µM | CC50 [4]: > 100 µM | CC50 [5]: > 100 µM

C#CCNC(=O)C(=O)c1c(C)c(C(=O)Nc2ccc(F)c(F)c2)n(CCC)c1C [Compound 5b, N-(3,4-Difluorophenyl)-3,5-dimethyl-4-(2-oxo-2-(prop-2-yn-1-ylamino)acetyl)-1-propyl-1H-pyrrole-2-carboxamide]
CC50 [1]: > 100 µM | EC50 [2]: 0.0091 ± 0.0037 µM | EC90 [2]: 0.044 ± 0.021 µM | CC50 [3]: > 100 µM | CC50 [4]: > 100 µM | CC50 [5]: > 100 µM

C#CCNC(=O)C(=O)c1c(C)c(C(=O)Nc2ccc(F)c(F)c2)n(CCCC)c1C [Compound 5c, 1-Butyl-N-(3,4-difluorophenyl)-3,5-dimethyl-4-(2-oxo-2-(prop-2-yn-1-ylamino)acetyl)-1H-pyrrole-2-carboxamide]
CC50 [1]: > 100 µM | EC50 [2]: 0.0874 ± 0.0037 µM | EC90 [2]: 0.556 ± 0.147 µM | CC50 [3]: > 100 µM | CC50 [4]: > 100 µM | CC50 [5]: > 100 µM

C#CCNC(=O)C(=O)c1c(C)c(C(=O)Nc2ccc(F)c(F)c2)n(CC=C)c1C [Compound 5d, 1-Allyl-N-(3,4-difluorophenyl)-3,5-dimethyl-4-(2-oxo-2-(prop-2-yn-1-ylamino)acetyl)-1H-pyrrole-2-carboxamide]
CC50 [1]: > 100 µM | EC50 [2]: 0.003 ± 0.0014 µM | EC90 [2]: 0.128 ± 0.15 µM | CC50 [3]: > 100 µM | CC50 [4]: > 100 µM | CC50 [5]: > 100 µM

C#CCNC(=O)C(=O)c1c(C)c(C(=O)Nc2ccc(F)c(F)c2)n(C2CC2)c1C [Compound 5e, 1-Cyclopropyl-N-(3,4-difluorophenyl)-3,5-dimethyl-4-(2-oxo-2-(prop-2-yn-1-ylamino)acetyl)-1H-pyrrole-2-carboxamide]
CC50 [1]: > 100 µM | EC50 [2]: 0.0075 ± 0.0078 µM | EC90 [2]: 0.0415 ± 0.012 µM | CC50 [3]: > 100 µM | CC50 [4]: > 100 µM | CC50 [5]: > 100 µM

C#CCNC(=O)C(=O)c1c(C)c(C(=O)Nc2ccc(F)c(F)c2)n(CC2CC2)c1C [Compound 5f, 1-(Cyclopropylmethyl)-N-(3,4-difluorophenyl)-3,5-dimethyl-4-(2-oxo-2-(prop-2-yn-1-ylamino)acetyl)-1H-pyrrole-2-carboxamide]
CC50 [1]: > 100 µM | EC50 [2]: 0.0522 ± 0.0271 µM | EC90 [2]: 0.0522 ± 0.0271 µM | CC50 [3]: > 100 µM | CC50 [4]: > 100 µM | CC50 [5]: > 100 µM

C#CCNC(=O)C(=O)c1c(C)c(C(=O)Nc2ccc(F)c(F)c2)n(CC#C)c1C [Compound 5g, N-(3,4-Difluorophenyl)-3,5-dimethyl-4-(2-oxo-2-(prop-2-yn-1-ylamino)acetyl)-1-(prop-2-yn-1-yl)-1H-pyrrole-2-carboxamide]
CC50 [1]: > 100 µM | fold increase of anti-HBV potency compared to GLP-26 [2]: > 5 fold | EC50 [2]: 0.00088 ± 0.00043 µM | EC90 [2]: 0.0103 ± 0.006 µM | CC50 [3]: > 100 µM | CC50 [4]: > 100 µM | CC50 [5]: > 100 µM

C#CCNC(=O)C(=O)c1c(C)c(C(=O)Nc2ccc(F)c(F)c2)n(CC#CC)c1C [Compound 5h, 1-(But-2-yn-1-yl)-N-(3,4-difluorophenyl)-3,5-dimethyl-4-(2-oxo-2-(prop-2-yn-1-ylamino)acetyl)-1H-pyrrole-2-carboxamide]
CC50 [1]: > 100 µM | EC50 [2]: 0.0452 ± 0.0201 µM | EC90 [2]: 0.395 ± 0.327 µM | CC50 [3]: > 100 µM | CC50 [4]: > 100 µM | CC50 [5]: > 100 µM

C#CCNC(=O)C(=O)c1c(C)c(C(=O)Nc2ccc(F)c(F)c2)n(CC#CCC)c1C [Compound 5i, N-(3,4-Difluorophenyl)-3,5-dimethyl-4-(2-oxo-2-(prop-2-yn-1-ylamino)acetyl)-1-(pent-2-yn-1-yl)-1H-pyrrole-2-carboxamide]
CC50 [1]: > 100 µM | EC50 [2]: 0.826 ± 0.172 µM | EC90 [2]: 3.69 µM | CC50 [3]: > 100 µM | CC50 [4]: > 100 µM | CC50 [5]: > 100 µM

C#CCNC(=O)C(=O)c1c(C)c(C(=O)Nc2ccc(F)c(F)c2)n(Cc2ccccc2)c1C [Compound 5j, 1-Benzyl-N-(3,4-difluorophenyl)-3,5-dimethyl-4-(2-oxo-2-(prop-2-yn-1-ylamino)acetyl)-1H-pyrrole-2-carboxamide]
CC50 [1]: > 100 µM | EC50 [2]: 2.52 µM | EC90 [2]: > 10 µM | CC50 [3]: > 100 µM | CC50 [4]: > 100 µM | CC50 [5]: > 100 µM

C#CC(C)(C)NC(=O)C(=O)c1c(C)c(C(=O)Nc2ccc(F)c(F)c2)n(C)c1C [Compound 9a, N-(3,4-Difluorophenyl)-1,3,5-trimethyl-4-(2-((2-methylbut-3-yn-2-yl)amino)-2-oxoacetyl)-1H-pyrrole-2-carboxamide]
CC50 [1]: 25 ± 2 µM | fold increase of anti-HBV potency compared to GLP-26 [2]: 5–30 fold | EC50 [2]: 0.00071 ± 0.00022 µM | EC90 [2]: 0.0082 ± 0.0006 µM | CC50 [3]: > 100 µM | CC50 [4]: 64 ± 26 µM | CC50 [5]: 91 ± 12 µM

C#CC(C)(CC)NC(=O)C(=O)c1c(C)c(C(=O)Nc2ccc(F)c(F)c2)n(C)c1C (stereo not shown) [Compound 9b, N-(3,4-Difluorophenyl)-1,3,5-trimethyl-4-(2-(3-methylpent-1-yn-3-ylamino)-2-oxoacetyl)-1H-pyrrole-2-carboxamide]
CC50 [1]: 10 ± 3 µM | fold increase of anti-HBV potency compared to GLP-26 [2]: 5–30 fold | EC50 [2]: 0.00015 ± 7e-05 µM | EC90 [2]: 0.0068 ± 0.0034 µM | CC50 [3]: 64 ± 16 µM | CC50 [4]: 61 ± 43 µM | CC50 [5]: 84 ± 11 µM

C#CC(CC)(CC)NC(=O)C(=O)c1c(C)c(C(=O)Nc2ccc(F)c(F)c2)n(C)c1C [Compound 9c, N-(3,4-Difluorophenyl)-4-(2-(3-ethylpent-1-yn-3-ylamino)-2-oxoacetyl)-1,3,5-trimethyl-1H-pyrrole-2-carboxamide]
CC50 [1]: 16 µM | fold increase of anti-HBV potency compared to GLP-26 [2]: 5–30 fold | EC50 [2]: 0.0005 ± 0.0003 µM | EC90 [2]: 0.0046 ± 0.0023 µM | CC50 [3]: 42 µM | CC50 [4]: 26 ± 14 µM | CC50 [5]: 44 ± 35 µM

C#CC1(NC(=O)C(=O)c2c(C)c(C(=O)Nc3ccc(F)c(F)c3)n(C)c2C)CC1 [Compound 9d, N-(3,4-Difluorophenyl)-4-(2-(1-ethynylcyclopropylamino)-2-oxoacetyl)-1,3,5-trimethyl-1H-pyrrole-2-carboxamide]
CC50 [1]: > 100 µM | fold increase of anti-HBV potency compared to GLP-26 [2]: 5–30 fold | EC50 [2]: 0.0008 ± 0.0007 µM | EC90 [2]: 0.0061 ± 0.0022 µM | CC50 [3]: > 100 µM | CC50 [4]: > 100 µM | CC50 [5]: > 100 µM

C#CC1(NC(=O)C(=O)c2c(C)c(C(=O)Nc3ccc(F)c(F)c3)n(C)c2C)CCC1 [Compound 9e, N-(3,4-Difluorophenyl)-4-(2-(1-ethynylcyclobutylamino)-2-oxoacetyl)-1,3,5-trimethyl-1H-pyrrole-2-carboxamide]
CC50 [1]: > 100 µM | fold increase of anti-HBV potency compared to GLP-26 [2]: 5–30 fold | EC50 [2]: 0.0003 ± 0.0004 µM | EC90 [2]: 0.0019 ± 0.0015 µM | CC50 [3]: > 100 µM | CC50 [4]: > 100 µM | CC50 [5]: 98 µM

C#CC1(NC(=O)C(=O)c2c(C)c(C(=O)Nc3ccc(F)c(F)c3)n(C)c2C)CCCCC1 [Compound 9f, N-(3,4-Difluorophenyl)-4-(2-(1-ethynylcyclohexylamino)-2-oxoacetyl)-1,3,5-trimethyl-1H-pyrrole-2-carboxamide]
CC50 [1]: 15 µM | fold increase of anti-HBV potency compared to GLP-26 [2]: only a moderate improvement | EC50 [2]: 0.0035 ± 0.0048 µM | EC90 [2]: 0.0074 ± 0.0093 µM | CC50 [3]: 43 µM | CC50 [4]: 23 ± 13 µM | CC50 [5]: 42 ± 23 µM

C#CCn1c(C)c(C(=O)C(=O)NC(C#C)(CC)CC)c(C)c1C(=O)Nc1ccc(F)c(F)c1 [Compound 10b, N-(3,4-difluorophenyl)-4-(2-((3-ethylpent-1-yn-3-yl)amino)-2-oxoacetyl)-3,5-dimethyl-1-(prop-2-yn-1-yl)-1H-pyrrole-2-carboxamide]
CC50 [1]: 76 ± 17 µM | EC50 [2]: 0.0079 ± 0.0016 µM | EC90 [2]: 0.06 ± 0.041 µM | CC50 [3]: > 100 µM | CC50 [4]: 53 ± 41 µM | CC50 [5]: 72 ± 39 µM
